In the library only some 2.8% were active in any assay of this set; here they are far more common.
PAFAH1B2 FP inh: blocks human PAF acetylhydrolase 1b catalytic subunit 2; P68402; actives 1.2% (n = 340,000); AID 492953; recombinant PAFAH1B2, FP-rhodamine activity probe, fluorescence polarization; inhibition, % at 3.39 µM;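 active means inhibition above the mean of all tested compounds plus 3 SD, cut at about 24% in these data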
pPAFAH FP inh: pPAFAH (human) enzyme inhibition | Q13093 | recombinant pPAFAH, FP-rhodamine probe fluorescence polarization | inhibition, % at 3.39 µM | actives 1.5% (n = 330,000);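 active means inhibition above the mean inhibition across the screen plus 3 SD, cut at about 25% in these data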;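 further: inhibitors block binding of the rhodamine activity-based probe so polarization drops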
Target sequence (Q13093 whole entry, looked up): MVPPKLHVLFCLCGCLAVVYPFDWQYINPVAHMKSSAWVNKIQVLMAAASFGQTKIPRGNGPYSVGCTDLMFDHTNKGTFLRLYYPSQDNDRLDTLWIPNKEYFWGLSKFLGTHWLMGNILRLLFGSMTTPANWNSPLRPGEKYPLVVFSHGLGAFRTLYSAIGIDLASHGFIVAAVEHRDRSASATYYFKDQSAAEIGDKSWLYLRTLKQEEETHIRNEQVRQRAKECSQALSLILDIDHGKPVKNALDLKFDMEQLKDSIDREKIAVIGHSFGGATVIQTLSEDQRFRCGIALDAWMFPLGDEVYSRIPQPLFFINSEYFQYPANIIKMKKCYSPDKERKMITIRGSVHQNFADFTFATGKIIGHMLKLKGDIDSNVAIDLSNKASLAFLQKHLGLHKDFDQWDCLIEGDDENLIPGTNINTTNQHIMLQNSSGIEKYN
PAFAH2 FP inh: inhibitors of human PAFAH2; AID 492956; recombinant PAFAH2, FP-rhodamine activity probe, fluorescence polarization; inhibition, % at 3.39 µM; actives 0.99% (n = 340,000); Q99487;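 active means inhibition above the mean over all tested compounds plus 3 SD, cut at about 30% in these data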;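 further: inhibitors block probe labeling of enzyme so polarization drops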
HTRA1 inhibitor: blocks human HTRA1 serine peptidase | inhibition, % at 5.96 µM | recombinant HTRA1, FP-rhodamine activity-based probe, fluorescence polarization | Q92743 | actives 0.5% (n = 340,000) | AID 504803; in the data active means inhibition above about 36%
PAFAH1B3 FP inh: PAFAH1B3 (human) inhibition; inhibition, % at 3.39 µM; Q15102; actives 0.28% (n = 340,000); recombinant PAFAH1B3, FP-rhodamine probe, fluorescence polarization;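 active means inhibition above the screen-wide average of all tested compounds plus 3 SD, cut at about 25% in these data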
Target sequence (Q15102 whole entry, looked up): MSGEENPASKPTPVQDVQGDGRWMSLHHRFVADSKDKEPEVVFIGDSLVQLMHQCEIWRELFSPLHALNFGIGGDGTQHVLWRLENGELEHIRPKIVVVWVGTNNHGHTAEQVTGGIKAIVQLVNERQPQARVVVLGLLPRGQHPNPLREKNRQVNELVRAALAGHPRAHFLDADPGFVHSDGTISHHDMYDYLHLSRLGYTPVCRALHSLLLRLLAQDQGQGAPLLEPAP
mABHD4 FP: ABHD4 (mouse) inhibition, primary FP screen; inhibition, % at 8.92 µM; actives 0.54% (n = 370,000); purified mABHD4, FP-Rh probe fluorescence polarization; Q8VD66;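 active means inhibition exceeding the mean over every tested compound plus 3 SD, cut at about 30% in these data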
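System: mouse ABHD4 enzyme, wild type / Medium: HEPES pH 7.0, NaCl, Pluronic buffer / Reagent: FP-Rh activity-based fluorescent probe / Control set: S159A mutant high control, sample median low control / Detection: fluorescence polarization with parallel and perpendicular emission, 525/598 nm / Schedule: 45 min + 60 min at 25 °C / Compound dosing: 8.92 µM, single dose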
ABHD4 confirm: ABHD4 (mouse) inhibition, FP confirmation; inhibition, % at 8.92 µM; purified mABHD4, FP-Rh probe fluorescence polarization; shares compounds with mABHD4 FP; actives 55% (n = 1,800);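 active means mean inhibition across replicates above the hit cutoff set in the primary screen, cut at about 30% in these data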
A number is an active result; i = inactive; nt = no result shown; ! = a repeat was not active.

SMILES	PAFAH1B2 FP inh	pPAFAH FP inh	PAFAH2 FP inh	HTRA1 inhibitor	PAFAH1B3 FP inh	mABHD4 FP	ABHD4 confirm
COc1ccc(-c2nnc(SCc3cccc(F)c3)n2-c2ccccc2)cc1	nt	nt	nt	nt	nt	i	nt
CCOC(=O)N1CCc2c(sc(NC(C)=O)c2C(N)=O)C1	i	i	i	i	i	i	nt
CC(C)NC(=O)N[C@H]1C[C@@H]2O[C@H](CO)CC[C@@H]2O[C@@H]1CCc1ccc(-c2ccccc2F)cc1	nt	nt	nt	nt	nt	i	nt
COc1ccc(S[C@]2(C(=O)N(C)C)CC(=O)N(C(=O)Nc3ccc(C)c(Cl)c3)[C@@H]2c2ccc(OC)cc2)cc1	nt	nt	nt	nt	nt	i	nt
CCC(C)Sc1cccc(-c2nc3cc(C)ccn3c2NC2CCCCC2)c1 (stereo unspecified)	i	i	i	i	i	39.2	52.4
C=CCN1C(=O)[C@H](CC(=O)NCCC(C)C)[C@@]2(C(=O)OCC)CCCC=C12	nt	nt	nt	nt	nt	i	nt
CCNC(=S)NNC(=O)c1cnccn1	nt	nt	nt	nt	nt	46	54
O=C(N1CCCC1)n1ncc(-c2ccc(-c3ccccc3)cc2)n1	nt	nt	nt	nt	nt	47	42
Cc1oc2ccc(OC(=O)N3CCOCC3)cc2c1C(=O)OC(C)C	i	i	i	i	i	59	54
Cn1nnnc1Sc1ncnc2scc(-c3cnc(N)nc3)c12	nt	nt	nt	nt	nt	i	nt
Cc1cccc(C(=O)Nc2sc(-c3ccccc3)cc2C(=O)O)c1	33	34	i	i	i	51	53
O=C(NCc1ccccc1)c1sc(=S)n2c1[nH]c(=O)c1ccccc12	54	34	42	i	31	32	42
c1cc(-c2ccoc2)n2ccnc2c1	nt	nt	nt	nt	nt	50	i
Cc1cccc(-c2cccc3c4c([nH]c23)[C@@H]2C[C@H]3[C@@H](C(=O)N2CC4)[C@H](C)ON3C)c1	nt	nt	nt	nt	nt	i	nt
COc1ccccc1CCNC(=O)c1ccc(Br)s1	i	i	i	i	i	118.5	i
CCOC(=O)C1=NOC(C(C)=O)(C(=O)N2CCOCC2)C1 (stereo unspecified)	nt	nt	nt	nt	nt	i	nt
Cc1ccn2c(NC3CCCCC3)c(-c3cccc(SC4CCCCC4)c3)nc2c1	i	i	i	i	i	30.8!	i
CN1CCc2cccc3c2C1Cc1ccc(O)c(O)c1-3 (stereo unspecified)	i	i	i	i	i	53	i
O=C(O)c1ccc(NC2=C/C(=N/S(=O)(=O)c3ccccc3)c3ccccc3C2=O)cc1	30	nt	48	i	63	48	66
Cc1cc(C)cc(C(=O)OCC(=O)Nc2cccc(S(=O)(=O)NC3=NCCCCC3)c2)c1	i	i	i	i	i	i	nt
O=C(NN=Cc1cc(Br)c(O)c(Br)c1)c1ccccc1NS(=O)(=O)c1cccs1	i	30.7	i	i	30.2	33.6	32.9
CCC[C@H]1[C@@H](NC(=O)Nc2ccc3c(c2)OCO3)CC[C@@]23CCCN2C(=O)CCC[C@@H]13	nt	nt	nt	nt	nt	i	nt
COc1cccc(/C=C2\CC3(OC(=O)C4CCCCC4)CCCN2C3)c1 (stereo unspecified)	nt	nt	nt	nt	nt	i	nt
Cc1cccn2c(CNCCSc3nccn3C)c(C(=O)N3CCCCC3)nc12	i	i	i	i	i	34.8	i
O=C(Nc1ccc(F)cc1)OC1CC2CC1[C@H]1CCCCN1C2 (stereo partly specified)	nt	nt	nt	nt	nt	i	nt
SMILES	PAFAH1B2 FP inh	pPAFAH FP inh	PAFAH2 FP inh	HTRA1 inhibitor	PAFAH1B3 FP inh	mABHD4 FP	ABHD4 confirm
CCCN(CC1CC1)C(=O)c1ccc(CNC(=O)c2cccc(Br)c2)cc1	nt	nt	nt	nt	nt	i	nt
O=C1NN(c2cccc(Br)c2)C(=O)/C1=C\c1ccccc1	i	i	i	i	i	37	i
CC1C=CC=CCCC=CC=CC=CC=CC(OC2O[C@H](C)[C@@H](O)[C@H](N)[C@@H]2O)CC(O)C(C(=O)O)C(O)CC(=O)CC(O)C(O)CCC(O)CC(O)CC(O)CC(=O)OC(C)C(C)C1O (stereo partly specified)	nt	nt	nt	nt	nt	i	nt
CCOc1cc(CNc2ccc(S(N)(=O)=O)cc2)cc(Cl)c1OC	i	i	i	i	i	i	nt
CON(C)C(=O)/C=C/c1ccc([B-](F)(F)F)cc1	i	nt	i	i	i	41.5	46.9
C[C@@H]1C=CCCO[C@]12C(=O)N(CC1CC1)c1cccc(Br)c12	nt	nt	nt	nt	nt	39.7	40.0
O=[N+]([O-])c1ccc(N=Nc2ccc(O)c3ccccc23)cc1	i	nt	i	i	i	nt	nt
CC(=NNc1nc2ccccc2o1)c1ncccn1	i	nt	i	i	i	30.9	i
COc1ccc(/C=N/c2c(-c3ccco3)nc3ccccn23)cc1OC	i	i	i	i	i	44.2	i
Cc1ccccc1NC(=O)Cc1nc(COC(=O)c2cc([N+](=O)[O-])ccc2N)cs1	i	i	i	i	i	62	126
CC1CCN(c2ccc(C(=O)O)cc2NS(=O)(=O)c2ccc(Br)cc2)CC1	28.2	i	i	i	i	39.4	31.0
O=C(O)CCCCCNC(=O)c1ccc(C(=O)NCCCCCC(=O)O)cc1	i	i	i	i	i	63	i
C/C(=N\Nc1nc(-c2cc(C)ccc2C)cs1)c1cc2ccccc2oc1=O	i	i	i	i	i	i	nt
O=C(Cn1nc(-c2ccccc2)ccc1=O)NCCc1cccc(F)c1	nt	nt	nt	nt	nt	i	nt
COc1cc2c(c(OC)c1OC)C1(CCCCC1)CC2NS(=O)(=O)C(C)C (stereo unspecified)	nt	nt	nt	nt	nt	i	nt
Oc1ccccc1/C=N/c1c(-c2ccco2)nc2ccccn12	i	i	i	i	i	52.3	i
CCc1nc2ccc(C(=O)Nc3cc(-c4ccccc4)ccc3OC)cn2c1N(CC)Cc1cccc(Br)c1	nt	nt	nt	nt	nt	30.6	i
Cc1cc(C(C)(C)CC(C)(C)C)ccc1OCCOCC[N+](C)(C)Cc1ccccc1	i	i	i	i	i	35.7	45.4
CCOC(=O)c1ccc(CC(=O)c2oc3cc(O)ccc3c2C)o1	i	i	i	i	i	i	nt
COc1ccc(CCNC2CC(=O)N(CCc3ccccc3)C2=O)cc1 (stereo unspecified)	i	i	i	i	i	i	nt
CCN(CC)c1ccc(S(=O)(=O)N2CCOCC2)cc1NC(=O)COC(=O)c1ccco1	i	i	i	i	i	i	nt
COC(=O)[C@H](C)NC(=O)[C@@H]1CCCN1C(=O)CNP(=O)(OCc1ccccc1)OCc1ccccc1	nt	nt	nt	nt	nt	i	nt
CN1C(=O)C[C@@](C#N)(C(=O)N2CCCC2)[C@H]1c1ccccc1	nt	nt	nt	nt	nt	i	nt
CCN(CC)C(=O)CC[C@H]1CC[C@]2(CCCN(Cc3ccc(N(C)C)cc3)C2)O1	nt	nt	nt	nt	nt	i	nt
COc1ccc(CCC(=O)Nc2nc3c(s2)CN(C)CC3)cc1OC	i	i	i	i	i	89	i
Cc1ccccc1NCC(=O)N/N=C/c1ccc[nH]1	nt	nt	nt	nt	nt	i	nt
O=C(OCCCN1CCC2(CCC(c3ccccc3)CC2)C1=O)c1ccccc1 (stereo unspecified)	nt	nt	nt	nt	nt	i	nt
CCOc1ccc(CCNC(=O)CS(=O)Cc2nc(-c3ccc(C)cc3)oc2C)cc1 (stereo unspecified)	i	i	i	i	i	30.4	i
COc1ccc(S[C@]2(C(=O)N(C)C)CC(=O)N(C(=O)C3CC3)[C@@H]2c2ccc(OC)cc2)cc1	nt	nt	nt	nt	nt	34.0	32.3
Cc1nc(-c2ccc3c(c2)CCC(=O)N3)cs1	i	i	i	i	i	i	nt
